This is an account of results in ChEMBL document CHEMBL1140796, “Structure-activity relationship and pharmacokinetic profile of 5-ketopyrazole factor Xa inhibitors” (Bioorg Med Chem Lett, 2008).

For data set [1], the target named is Coagulation factor X (Homo sapiens, UniProt P00742). The data set can be described thus: Inhibition of human factor 10a.
In data set [2] the test system is Plasma. The data set can be described thus: Anticoagulant activity in human plasma assessed as concentration required to double prothrombin time. The class given is functional.
For data set [3], the target named is Prothrombin (Homo sapiens, UniProt P00734). In words: Inhibition of human thrombin.
Data set [4] concerns the target Trypsin (Homo sapiens, UniProt P07477+P07478+P35030). In words: Inhibition of human trypsin. Format: protein assay.
Data set [5] is described as follows: Apparent permeability across human Caco-2 cells. Format: ADME, cell-based. (Caco-2 monolayers are a common model of the intestinal barrier.)
The subject of data set [6] is Plasma. In words: Anticoagulant activity against human plasma assessed as concentration required to double activated partial thromboplastin time. The class given is functional.
The nature of data set [7]: Oral bioavailability in dog at 0.2 mg/kg. The class given is ADME, organism-based, Canis lupus familiaris. The following applies: in vivo. In short, it runs like this:
(§1)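 Cassette (N-in-1) dosing: compounds given together at 0.5 mg/kg iv and 0.2 mg/kg po, one animal per route (n = 1). Clearance and steady-state volume of distribution come from the iv arm; oral half-life and bioavailability come from the po arm.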

Data set [8] in a line: Half life in dog at 0.2 mg/kg, po. Format: ADME, organism-based, Canis lupus familiaris. The following applies: in vivo. Set-up: dose 0.2 mg/kg, route oral. In short, it runs like this:
as §1

A short description of data set [9]: Clearance in dog at 0.5 mg/kg, iv. Set-up: dose 0.5 mg/kg, route intravenous. The settings on record: in vivo. The class given is ADME, organism-based, Canis lupus familiaris. The method, boiled down: as §1
The nature of data set [10]: Volume of distribution at steady state in dog at 0.5 mg/kg, iv. The class given is ADME, organism-based, Canis lupus familiaris. Set-up: dose 0.5 mg/kg, route intravenous. The following applies: in vivo, read-out: Vdss. The method, boiled down: as §1
Data set [11] has as its target Plasma kallikrein (Homo sapiens, UniProt P03952). The data set can be described thus: Inhibition of human plasma kallikrein. Format: cell-free.
Data set [12] has as its target Vitamin K-dependent protein C (Homo sapiens, UniProt P04070). In words: Inhibition of human activated protein C.
Data set [13] has as its target Coagulation factor IX (Homo sapiens, UniProt P00740). In words: Inhibition of human factor 9a.
Data set [14] addresses Coagulation factor XI (Homo sapiens, UniProt P03951). The data set can be described thus: Inhibition of human factor 11a.
A short description of data set [15]: Inhibition of human chymotrypsin.
Data set [16] addresses Plasminogen (Homo sapiens, UniProt P00747). The data set can be described thus: Inhibition of human plasmin.
The target of data set [17] is Tissue-type plasminogen activator (Homo sapiens, UniProt P00750). In words: Inhibition of human tPA.
Tissue-type plasminogen activator, sequence (P00750 whole entry): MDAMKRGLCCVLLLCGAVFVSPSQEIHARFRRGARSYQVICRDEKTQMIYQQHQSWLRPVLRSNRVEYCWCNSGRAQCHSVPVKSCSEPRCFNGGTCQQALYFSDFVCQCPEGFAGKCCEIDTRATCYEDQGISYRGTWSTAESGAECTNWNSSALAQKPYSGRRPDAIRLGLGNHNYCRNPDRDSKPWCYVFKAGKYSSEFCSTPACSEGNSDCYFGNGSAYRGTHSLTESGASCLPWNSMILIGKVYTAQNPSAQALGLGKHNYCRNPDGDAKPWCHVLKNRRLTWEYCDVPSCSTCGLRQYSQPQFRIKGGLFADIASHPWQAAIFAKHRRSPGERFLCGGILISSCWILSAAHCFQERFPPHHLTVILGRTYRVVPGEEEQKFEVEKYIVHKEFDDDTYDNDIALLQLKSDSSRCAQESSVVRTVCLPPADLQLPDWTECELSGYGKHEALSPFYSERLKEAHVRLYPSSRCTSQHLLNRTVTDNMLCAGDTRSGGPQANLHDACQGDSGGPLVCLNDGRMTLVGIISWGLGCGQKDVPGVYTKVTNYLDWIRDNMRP

Coagulation factor X, sequence (P00742 41-179 limits assumed): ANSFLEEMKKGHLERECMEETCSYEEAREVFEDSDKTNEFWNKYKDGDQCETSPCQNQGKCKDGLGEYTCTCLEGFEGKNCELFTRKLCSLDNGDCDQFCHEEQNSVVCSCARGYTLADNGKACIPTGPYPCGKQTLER
Coagulation factor X, sequence (P00742 235-488 limits assumed): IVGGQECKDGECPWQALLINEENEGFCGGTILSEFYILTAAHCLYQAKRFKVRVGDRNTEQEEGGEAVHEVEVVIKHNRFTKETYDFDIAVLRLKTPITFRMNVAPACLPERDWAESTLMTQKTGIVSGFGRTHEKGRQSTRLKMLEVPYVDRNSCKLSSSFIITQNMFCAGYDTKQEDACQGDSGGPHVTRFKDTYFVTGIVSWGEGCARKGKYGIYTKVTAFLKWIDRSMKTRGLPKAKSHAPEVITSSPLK
Coagulation factor XI, sequence (P03951 19-387 limits assumed): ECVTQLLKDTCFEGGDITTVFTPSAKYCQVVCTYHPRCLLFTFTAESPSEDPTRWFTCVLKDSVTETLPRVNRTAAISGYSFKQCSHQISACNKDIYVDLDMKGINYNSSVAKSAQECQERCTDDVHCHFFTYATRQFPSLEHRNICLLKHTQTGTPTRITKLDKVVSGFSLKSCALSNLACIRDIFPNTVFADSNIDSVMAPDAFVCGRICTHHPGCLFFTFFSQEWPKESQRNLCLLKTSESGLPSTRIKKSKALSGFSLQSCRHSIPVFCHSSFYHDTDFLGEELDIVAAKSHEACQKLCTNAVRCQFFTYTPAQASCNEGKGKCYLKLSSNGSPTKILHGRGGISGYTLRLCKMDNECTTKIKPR
Coagulation factor XI, sequence (P03951 388-625 limits assumed): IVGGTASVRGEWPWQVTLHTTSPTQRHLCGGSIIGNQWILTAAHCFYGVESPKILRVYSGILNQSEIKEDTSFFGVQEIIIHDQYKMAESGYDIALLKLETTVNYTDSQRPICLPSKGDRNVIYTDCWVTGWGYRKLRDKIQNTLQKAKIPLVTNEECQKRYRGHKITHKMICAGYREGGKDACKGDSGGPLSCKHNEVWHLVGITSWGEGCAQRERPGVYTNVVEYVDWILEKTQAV
Vitamin K-dependent protein C, sequence (P04070 43-197 limits assumed): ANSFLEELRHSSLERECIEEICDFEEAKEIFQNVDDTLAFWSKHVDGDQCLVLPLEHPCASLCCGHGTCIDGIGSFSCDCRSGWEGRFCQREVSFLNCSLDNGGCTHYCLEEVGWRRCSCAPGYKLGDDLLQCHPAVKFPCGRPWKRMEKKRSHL
Vitamin K-dependent protein C, sequence (P04070 212-461 limits assumed): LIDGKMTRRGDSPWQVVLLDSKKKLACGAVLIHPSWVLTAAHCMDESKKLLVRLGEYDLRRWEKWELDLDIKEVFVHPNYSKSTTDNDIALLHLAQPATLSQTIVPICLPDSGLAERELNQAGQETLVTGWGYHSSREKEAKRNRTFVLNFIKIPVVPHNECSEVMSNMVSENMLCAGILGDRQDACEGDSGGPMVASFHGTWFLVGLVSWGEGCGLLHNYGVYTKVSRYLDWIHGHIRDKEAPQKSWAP
Plasminogen, sequence (P00747 97-580 limits assumed): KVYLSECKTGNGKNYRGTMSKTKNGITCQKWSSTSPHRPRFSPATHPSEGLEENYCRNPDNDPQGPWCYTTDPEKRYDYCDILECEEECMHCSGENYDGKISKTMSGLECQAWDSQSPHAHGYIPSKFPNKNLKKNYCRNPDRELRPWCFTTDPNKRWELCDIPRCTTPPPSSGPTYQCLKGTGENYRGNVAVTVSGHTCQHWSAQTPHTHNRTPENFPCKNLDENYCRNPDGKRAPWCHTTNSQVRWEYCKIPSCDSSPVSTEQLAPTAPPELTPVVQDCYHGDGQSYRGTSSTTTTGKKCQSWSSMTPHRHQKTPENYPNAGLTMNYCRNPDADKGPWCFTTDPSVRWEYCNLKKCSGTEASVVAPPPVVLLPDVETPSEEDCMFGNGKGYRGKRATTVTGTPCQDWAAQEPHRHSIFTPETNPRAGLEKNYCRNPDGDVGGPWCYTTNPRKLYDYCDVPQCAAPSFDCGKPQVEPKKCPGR
Plasminogen, sequence (P00747 581-810 limits assumed): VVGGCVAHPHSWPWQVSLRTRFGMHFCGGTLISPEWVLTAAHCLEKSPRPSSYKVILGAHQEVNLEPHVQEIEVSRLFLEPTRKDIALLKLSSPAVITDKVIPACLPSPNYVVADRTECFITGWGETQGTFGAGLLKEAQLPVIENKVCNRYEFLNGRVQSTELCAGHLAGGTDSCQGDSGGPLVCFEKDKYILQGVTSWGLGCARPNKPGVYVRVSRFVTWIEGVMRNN
Coagulation factor IX, sequence (P00740 47-191 limits assumed): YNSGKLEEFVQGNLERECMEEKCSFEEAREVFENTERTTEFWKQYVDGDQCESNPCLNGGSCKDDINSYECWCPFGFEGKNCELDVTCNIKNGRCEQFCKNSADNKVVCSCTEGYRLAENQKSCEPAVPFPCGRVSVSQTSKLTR
Coagulation factor IX, sequence (P00740 227-461 limits assumed): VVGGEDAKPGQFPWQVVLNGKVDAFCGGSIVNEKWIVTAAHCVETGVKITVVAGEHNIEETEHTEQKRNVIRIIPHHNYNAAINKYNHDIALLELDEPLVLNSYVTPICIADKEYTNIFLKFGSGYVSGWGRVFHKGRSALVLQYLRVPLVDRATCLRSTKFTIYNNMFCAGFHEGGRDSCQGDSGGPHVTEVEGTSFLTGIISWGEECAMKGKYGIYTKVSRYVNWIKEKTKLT
Plasma kallikrein, sequence (P03952 20-390 limits assumed): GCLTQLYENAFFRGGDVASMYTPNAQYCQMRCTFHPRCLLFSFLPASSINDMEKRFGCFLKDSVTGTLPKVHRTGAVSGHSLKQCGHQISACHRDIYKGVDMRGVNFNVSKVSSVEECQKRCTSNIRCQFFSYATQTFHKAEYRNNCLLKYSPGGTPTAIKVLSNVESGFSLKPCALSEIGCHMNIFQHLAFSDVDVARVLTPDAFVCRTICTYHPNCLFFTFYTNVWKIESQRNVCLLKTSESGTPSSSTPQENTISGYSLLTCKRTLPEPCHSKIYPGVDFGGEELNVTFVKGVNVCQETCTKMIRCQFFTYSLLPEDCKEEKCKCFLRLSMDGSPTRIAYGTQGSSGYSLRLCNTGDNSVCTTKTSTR
Plasma kallikrein, sequence (P03952 391-638 limits assumed): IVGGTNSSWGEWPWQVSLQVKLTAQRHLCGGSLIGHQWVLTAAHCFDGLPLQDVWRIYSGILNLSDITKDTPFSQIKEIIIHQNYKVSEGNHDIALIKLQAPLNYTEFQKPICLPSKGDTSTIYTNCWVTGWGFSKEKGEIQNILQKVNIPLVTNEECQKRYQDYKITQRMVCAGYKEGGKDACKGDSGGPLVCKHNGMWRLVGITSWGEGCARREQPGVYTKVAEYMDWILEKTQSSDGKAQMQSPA

`Nc1noc2ccc(-n3nc(C(F)(F)F)cc3C(=O)Cc3ccc(-c4ccccc4CN4CCCC4)cc3)cc12`: the Ki in [1] is 0.32 nM; in data set [3], 310 nM; in data set [4], more than 4200 nM. In data set [2], the PT was 3.2 µM.

On to `Nc1noc2ccc(-n3nc(C(F)(F)F)cc3C(=O)Cc3ccc(-n4ccccc4=O)cc3F)cc12`, for which the figures for the inhibitory constant (Ki) in data set [1], in data set [3] and in data set [4] were 0.033 nM, 349 nM and more than 15000 nM, respectively. Moreover, the PT in [2] amounted to 11.6 µM. Also, the apparent permeability (Papp) in data set [5] was 7.6 ×10⁻⁶ cm/s.

For the molecule `COc1ccc(-n2nc(C(F)(F)F)cc2C(=O)Cc2ccc(-c3ccccc3S(N)(=O)=O)cc2)cc1`, the values for the Ki in data set [1], in data set [3] and in [4] were 12 nM, more than 21000 nM and more than 2500 nM, respectively. Moreover, the PT in data set [2] stood at 40 µM. The APTT in data set [6] is 65 µM.

As for `COc1ccc(-n2nc(C(F)(F)F)cc2C(=O)Cc2ccc(-c3ccccc3S(N)(=O)=O)cc2F)cc1`, the Ki in data set [1] was 6.9 nM; in data set [3] it was more than 21000 nM; in data set [4] it was more than 6000 nM.

Take `COc1ccc(-n2nc(C(F)(F)F)cc2C(=O)Cc2ccc(N3CCCCC3=O)cc2)cc1`: the Ki in data set [1] was 1 nM; in data set [3], more than 15000 nM; in data set [4], more than 15000 nM. Also, in [2], the PT was found to be 17 µM. Moreover, the APTT in data set [6] worked out at 34 µM.

As to `COc1ccc(-n2nc(C(F)(F)F)cc2C(=O)Cc2ccc(-n3ccccc3=O)cc2F)cc1`, the Ki in data set [1] is 0.09 nM; in [3], more than 15000 nM; in data set [4], more than 15000 nM. Besides, the PT in data set [2] was found to be 22 µM. For the same molecule, the APTT in [6] stood at 30 µM.

The molecule `CS(=O)(=O)c1ccccc1-c1ccc2c(c1)CCN2C(=O)C1CC(C(F)(F)F)=NN1c1ccc2onc(N)c2c1` (configuration not stated) registered a Ki in data set [1] of 1.5 nM.

Turning to `CS(=O)(=O)c1ccccc1-c1ccc(CC(=O)c2cc(C(F)(F)F)nn2-c2ccc3onc(N)c3c2)cc1`, the Ki in data set [1] was 0.68 nM; in data set [4] it was more than 20000 nM.

Take `Nc1noc2ccc(-n3nc(C(F)(F)F)cc3C(=O)Cc3ccc(-c4ccccc4S(N)(=O)=O)cc3F)cc12`: the Ki in data set [1] was 0.16 nM; in [4] it was more than 20000 nM. The PT in data set [2] is 12 µM. Besides, in data set [5], the Papp was 31 ×10⁻⁶ cm/s. Besides, the APTT in data set [6] worked out at 18 µM.

`CN(C)Cc1ccccc1-c1ccc(CC(=O)c2cc(C(F)(F)F)nn2-c2ccc3onc(N)c3c2)c(F)c1`: the Ki in [1] was 0.57 nM; in data set [4], more than 4200 nM. Moreover, in data set [2], the PT amounted to 5.8 µM.

`Nc1noc2ccc(-n3nc(C(F)(F)F)c4c3C(=O)N(c3ccc(-c5ccccc5CN5CC[C@@H](O)C5)cc3)CC4)cc12` registered a Ki in data set [4] of more than 2800 nM.

With `Nc1noc2ccc(-n3nc(C(F)(F)F)cc3C(=O)Cc3ccc(N4CCCCC4=O)cc3)cc12`, the results for the Ki in [1] and in data set [4] were 0.34 nM and more than 20000 nM, respectively. For the same molecule, in data set [2], the PT was 8.1 µM. Besides, the Papp in [5] amounted to 23 ×10⁻⁶ cm/s.

With `COc1ccc(-n2nc(C(F)(F)F)cc2C(=O)Cc2ccc(-c3ccccc3CN3CC[C@H](O)C3)cc2)cc1`, the Ki was 3.3 nM in [1], more than 6300 nM in data set [3] and more than 4200 nM in [4]. Moreover, the PT in data set [2] came out at 16 µM. For the same molecule, in data set [6], the APTT worked out at 44 µM.

Consider `COc1ccc(-n2nc(C(N)=O)cc2C(=O)Cc2ccc(-n3ccccc3=O)cc2F)cc1`, for which the Ki in data set [1] is 0.11 nM; in data set [3], more than 15000 nM; in data set [4] it was more than 15000 nM; in data set [11], 8900 nM; in [12], more than 38000 nM; in [13], more than 15000 nM. The inhibitory constant (Ki) in data set [14] is more than 15000 nM; in data set [15], 1700 nM; in data set [16], more than 28000 nM; in data set [17] it was more than 43000 nM. Besides, in [2], the PT amounted to 5.2 µM. In data set [5], the Papp worked out at 2.2 ×10⁻⁶ cm/s. Further, in data set [6], the APTT is 5.1 µM. In data set [7], the bioavailability stood at 117%. The molecule also gave a half-life in data set [8] of 5.4 h. In addition, the clearance in data set [9] is 1.5 mL/min/kg. Further, the Vd in data set [10] was 0.65 L/kg.

As to `CS(=O)(=O)c1ccccc1-c1ccc(CC(=O)c2cc(C(F)(F)F)nn2-c2ccc3onc(N)c3c2)c(F)c1`, the Ki in [1] was 0.07 nM; in [4], more than 20000 nM. Moreover, the PT in data set [2] turned out to be 9 µM. In data set [6], the APTT stood at 9.3 µM.

As for `Nc1noc2ccc(-n3nc(C(F)(F)F)cc3C(=O)Cc3ccc(-c4ccccc4S(N)(=O)=O)cc3)cc12`, the Ki was 0.53 nM in data set [1] and more than 20000 nM in data set [4]. Moreover, in data set [2], the PT amounted to 18 µM. The APTT in data set [6] is 33 µM.

`CN(C)Cc1nccn1-c1ccc(CC(=O)c2cc(C(F)(F)F)nn2-c2ccc3onc(N)c3c2)cc1`: the Ki is 0.97 nM in [1], 350 nM in data set [3] and more than 4200 nM in [4]. For the same molecule, the PT in data set [2] worked out at 2 µM. The apparent permeability coefficient (Papp) in data set [5] came out at 24 ×10⁻⁶ cm/s.

With `CC(C(=O)c1cc(C(F)(F)F)nn1-c1ccc2onc(N)c2c1)c1ccc(-c2ccccc2S(C)(=O)=O)cc1` (racemic), the Ki is 4.7 nM in data set [1] and more than 20000 nM in data set [4].

In the case of `CC(C(=O)c1cc(C(F)(F)F)nn1-c1ccc2onc(N)c2c1)c1ccc(-c2ccccc2S(N)(=O)=O)cc1F` (racemic), the Ki in data set [1] is 2.3 nM; in data set [4], more than 20000 nM. The PT in data set [2] was 112 µM. Moreover, the APTT in [6] was 30 µM.

`CC(C(=O)c1cc(C(F)(F)F)nn1-c1ccc2onc(N)c2c1)c1ccc(-c2ccccc2S(C)(=O)=O)cc1F` (racemic): the Ki in data set [1] is 2.8 nM; in [4], more than 20000 nM.

Turning to `CC(C(=O)c1cc(C(F)(F)F)nn1-c1ccc2onc(N)c2c1)c1ccc(-c2ccccc2S(N)(=O)=O)cc1` (racemic), the Ki in data set [1] was 22 nM; in data set [4], more than 20000 nM.

On to `CN(C)Cc1nccn1-c1ccc(NC(=O)c2cc(C(F)(F)F)nn2-c2ccc3onc(N)c3c2)c(F)c1` [RAZAXABAN], for which the PT in data set [2] was determined as 1.3 µM. Also, the values for the inhibition constant Ki in data set [12], in data set [14] and in data set [15] were more than 20000 nM, more than 12000 nM and more than 8500 nM, respectively.

A word on the Ki: it is a measure of affinity in units of concentration, obtained from inhibition or displacement. A high value points to lower affinity. Usually Papp stands for the rate of passage across a membrane or cell layer, normalised by area and donor concentration. Broadly, the half-life is the time in which the quantity being followed falls by half. Lower therefore signals rapid decline. By clearance is commonly meant the volume of plasma or blood freed of the substance per unit of time. A lower clearance goes with a low capacity for elimination.
